Format in all cases: functional
The subject of one test is Serratia sp. Nature of the test: Antibacterial activity against Serratia spp. by broth microdilution method. The note with it: Serratia sp. (in: enterobacteria). A digest of the protocol:
(§1)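 MICs were determined by CLSI broth microdilution against clinical isolate panels that included aminoglycoside-resistant isolates. […] MIC90 was derived per group and not calculated when n was <10. Imipenem, ceftobiprole, ciprofloxacin and tigecycline MICs were also determined for the resistant isolates.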
For orientation: In broth dilution the organism is exposed to a series of concentrations in liquid medium.

In the next test the test system is Klebsiella sp. As to the kind of experiment: Antibacterial activity against Klebsiella spp. by broth microdilution method. The essentials: as §1
In another test the test system is Acinetobacter sp. Nature of the test: Antibacterial activity against Acinetobacter spp. by broth microdilution method. A digest of the protocol: as §1
The next test has as its system Pseudomonas aeruginosa. Nature of the test: Antibacterial activity against Pseudomonas aeruginosa by broth microdilution method. A digest of the protocol:
as §1

Test [1] in a line: Antibacterial activity against indole positive Proteae by broth microdilution method. A digest of the protocol:
as §1

The test system of the next test is Citrobacter. Nature of the test: Antibacterial activity against Citrobacter spp. by broth microdilution method. A digest of the protocol: as §1
In the next test the test system is Escherichia coli. As to the kind of experiment: Antibacterial activity against Escherichia coli by broth microdilution method. A digest of the protocol: as §1
Another test deals with Proteus mirabilis. As to the kind of experiment: Antibacterial activity against Proteus mirabilis by broth microdilution method. The essentials: as §1
The test system of another test is Enterobacter sp. As to the kind of experiment: Antibacterial activity against Enterobacter spp. by broth microdilution method. A digest of the protocol:
as §1

The subject of a further test is Staphylococcus sp. As to the kind of experiment: Antibacterial activity against Staphylococcus spp. by broth microdilution method. A digest of the protocol: as §1

In brackets after ≈: the same amount, converted by molar mass.

By MIC50 is commonly meant an inhibitory concentration at the 50% level, which refers to growth in some studies and to a panel of isolates in others. High values mean lower susceptibility, low ones higher susceptibility. A word on the MIC90: it is an inhibitory concentration at the 90% level, which refers to growth in some studies and to a panel of isolates in others. Higher therefore signals weaker potency. On to `Nc1nc(/C(=N/O)C(=O)N[C@@H]2C(=O)N3C(C(=O)O)=C(/C=C4\CCN([C@@H]5CCNC5)C4=O)CS[C@H]23)ns1` [CEFTOBIPROLE], for which the MIC50 against Serratia sp. was more than 32 µg/mL; against Klebsiella sp., more than 32 µg/mL; with Acinetobacter sp. it was more than 32 µg/mL; against Pseudomonas aeruginosa, 16 µg/mL (≈ 29.9 µM); in test [1], more than 32 µg/mL; against Citrobacter, 1 µg/mL (≈ 1.87 µM). The figures for the MIC50 in the test with Escherichia coli, with Proteus mirabilis and against Enterobacter sp. were more than 32 µg/mL, 0.125 µg/mL (≈ 0.234 µM) and more than 32 µg/mL, respectively. Moreover, the MIC90 against Klebsiella sp., against Acinetobacter sp., against Pseudomonas aeruginosa, against Escherichia coli, against Proteus mirabilis and in the test on Enterobacter sp. was more than 32 µg/mL each time.
As to `O=C(O)c1cn(C2CC2)c2cc(N3CCNCC3)c(F)cc2c1=O` [CIPROFLOXACIN], the MIC50 with Serratia sp. was 4 µg/mL (≈ 12.1 µM); against Klebsiella sp., 16 µg/mL (≈ 48.3 µM); in the test with Acinetobacter sp., more than 16 µg/mL; against Pseudomonas aeruginosa, 8 µg/mL (≈ 24.1 µM); in test [1], 16 µg/mL (≈ 48.3 µM); against Citrobacter, 8 µg/mL (≈ 24.1 µM). The MIC50 with Staphylococcus sp. is 16 µg/mL (≈ 48.3 µM); against Escherichia coli, more than 16 µg/mL; in the test with Proteus mirabilis, 2 µg/mL (≈ 6.04 µM); in the test on Enterobacter sp., 1 µg/mL (≈ 3.02 µM). Further, the MIC90 in the test on Klebsiella sp., against Acinetobacter sp., against Pseudomonas aeruginosa, in the test with Staphylococcus sp., against Escherichia coli and in the test with Proteus mirabilis was more than 16 µg/mL each time. For the same compound, the MIC90 in the test on Enterobacter sp. was more than 16 µg/mL.

For the origin of these results see ChEMBL document CHEMBL1687796, “Synthesis and spectrum of the neoglycoside ACHN-490” (2010).
